# Shown are actives, neighbours in structure and some others; about 2.3% of the full set was active somewhere.
# MEKK3 PB1 HTS = modulators (inhibitors or enhancers) of MEK5 binding to human MEKK3 PB1 domain; binding response (% of control), % at 10 µM; Q99759; bead-based flow cytometry, Alexa488-MEK5 binding to MEKK3; actives lie on both sides; 0 = blocked by unlabeled MEK5, 100 = vehicle; AID 1529; actives 1.4% (n = 290,000);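 active means binding response more than 3 SD above or below the average of its plate-row segment, actives on both sides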;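 further: Alexa488 bead fluorescence after subtracting the streptavidin-only scavenger bead signal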
# Target sequence (Q99759 whole entry, looked up, the tested form may be a part): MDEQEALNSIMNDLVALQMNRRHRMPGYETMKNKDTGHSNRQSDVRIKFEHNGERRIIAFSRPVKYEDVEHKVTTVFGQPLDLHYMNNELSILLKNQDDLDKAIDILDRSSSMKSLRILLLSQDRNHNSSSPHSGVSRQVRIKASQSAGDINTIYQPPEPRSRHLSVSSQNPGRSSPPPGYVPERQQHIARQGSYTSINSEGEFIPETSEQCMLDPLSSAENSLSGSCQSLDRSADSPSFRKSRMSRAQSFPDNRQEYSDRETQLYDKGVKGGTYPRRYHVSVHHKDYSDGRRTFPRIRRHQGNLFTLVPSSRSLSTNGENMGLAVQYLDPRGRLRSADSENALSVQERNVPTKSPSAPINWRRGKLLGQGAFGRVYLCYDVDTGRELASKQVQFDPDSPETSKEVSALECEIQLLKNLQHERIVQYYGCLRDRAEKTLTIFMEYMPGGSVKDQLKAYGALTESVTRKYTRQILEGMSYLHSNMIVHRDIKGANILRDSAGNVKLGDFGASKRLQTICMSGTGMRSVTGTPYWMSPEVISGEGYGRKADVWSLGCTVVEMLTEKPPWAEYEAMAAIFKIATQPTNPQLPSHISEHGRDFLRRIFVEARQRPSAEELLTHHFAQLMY
# MEKK2 mut-MEK5 = signal of MEK5 binding to mutant human MEKK2 PB1 domain; percent response, % at 10 µM; bead flow cytometry, Alexa488-MEK5 binding to MEKK2 mutant; AID 1530; actives 0.35% (n = 290,000); in the data active means percent response above about 24%, passing the limit was not always enough
# MEKK2wt PB1 HTS = raises or lowers MEK5 binding to wildtype human MEKK2 PB1 domain; actives 1.1% (n = 290,000); Q9Y2U5; binding response (% of control), % at 10 µM; bead flow cytometry, Alexa488-MEK5 binding to MEKK2 WT; actives lie on both sides; in the data active means binding response below about 67% or above about 130%
# Arrestin-AP2 inh = inhibitors of human beta-arrestin and AP2 interaction; FITC-arrestin peptide / GST-AP2 beads, flow cytometry; AP2 beta2 appendage carries R879A mutation; inhibition, % at 10 µM; actives 0.31% (n = 340,000); AID 504490;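 active means inhibition above a set limit, near 3 SD of compounds lacking own fluorescence, cut at about 54% in these data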;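 further: plate controls were DMSO wells for no effect and 5 µM unlabelled arrestin peptide for full effect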
#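 Material – AP2 appendage R879A on GSH beads · Buffer or medium – PBS with 0.05% Tween 20 and 0.1% BSA · Probe or stimulus – fluorescein-tagged arrestin peptide at 50 nM final · Incubation – compound with beads 12 min RT, then probe 1 h RT · Detection – high-throughput flow cytometry of beads, ex 488, em 535 nm · Evaluation – percent response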
# MEKK2wt confirm = raises or lowers MEK5 binding to wildtype human MEKK2, retest | shares compounds with MEKK3 PB1 HTS | bead flow cytometry, Alexa488-MEK5 binding to MEKK2 WT; actives lie on both sides | actives 2.4% (n = 5,900) | binding response (% of control), % at 10 µM; in the data active means binding response below about 16% or above about 210%; inactive means in between
# MEKK2mut-MEK5 = signal of MEK5 binding to mutant human MEKK2, retest; AID 1893; shares compounds with MEKK3 PB1 HTS; actives 2% (n = 5,900); percent response, % at 10 µM; bead flow cytometry, Alexa488-MEK5 binding to MEKK2 mutant; in the data active means percent response mostly above about 71%, no sharp cut-off; inactive means mostly below about 38%;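 further: higher means compound restores mutant binding toward wildtype level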
# MEKK3-MEK5 inh = confirmation of inhibitors of MEK5 binding to human MEKK3; shares compounds with MEKK3 PB1 HTS; bead flow cytometry, Alexa488-MEK5 binding to MEKK3; active compounds read low; binding response (% of control), % at 10 µM; actives 1.8% (n = 5,900); AID 1894;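 active means binding response below 72% of control, or above a set upper limit, though filed actives all read lower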;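 further: 100% = DMSO only wells and 0% = binding blocked by excess unlabeled MEK5; lower values mean stronger disruption of MEK5 binding to MEKK3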
# * marks the source's active call; other numbers are inactive results; / = no result given; [ ] = remark or other dose.
SMILES,MEKK3 PB1 HTS,MEKK2 mut-MEK5,MEKK2wt PB1 HTS,Arrestin-AP2 inh,MEKK2wt confirm,MEKK2mut-MEK5,MEKK3-MEK5 inh
COC(=O)CCCC1=CC2=C(c3ccccc3)C(=O)C(C)(OC(=O)C3CCCC3)C(=O)C2=CN1c1ccccc1 (stereo not given),128*,1,154*,21,87,-5,94
CCOC(=O)N/N=C\c1cccc(OC)c1OC/C=C/c1ccccc1,101,0,98,30,/,/,/
C=CCN(CC(=O)O)S(=O)(=O)c1ccccc1C(F)(F)F,100,-4,91,4,/,/,/
CSc1ccccc1OCc1cc(C(=O)N(C)Cc2ccncn2)no1,100,6,104,-7,/,/,/
COc1cc(OC)cc(-c2c(-c3cccs3)c3cc(-c4ccc(N(C)C)nc4)ccc3n2C)c1,/,/,/,1,/,/,/
O=C1c2ccccc2C(=O)N1CCCCSc1nc2ccccc2c(=O)n1CCCN1CCOCC1,143*,6,135,-6,107,-1,102
CCc1ccc(CCC(=O)N2CCN(S(=O)(=O)c3sc(C(=O)O)c(C)c3C(=O)O)CC2)cc1,/,/,/,-2,/,/,/
COc1ccc(-c2nsc(SCC(=O)NCC3CCCO3)n2)cc1 (stereo not given),73*[inhibitor],-3,81,-14,100,1,101
CC(C)C[C@H]1COCCS(=O)(=O)N1Cc1ccc(Cl)c(Cl)c1,105,6,107,4,/,/,/
O=C1N(Cc2cccnc2)C[C@@H]2C[C@@H](c3cccc(Oc4ccccc4)c3)N3CCC[C@@]123,109,-1,104,-1,/,/,/
O=C(O)c1ccc(N/N=C/c2cc3ccccc3nc2Cl)cc1,102,6,100,35,/,/,/
O=C(O)Cn1c(SCCOc2ccccc2)nc2ccccc21,103,3,103,8,/,/,/
O=C(Nc1ccc(Cl)c(Cl)c1)Nc1cc(C(=O)NC2CC2)ccc1Cl,110,1,111,/,/,/,/
CC(C)N(c1ccccc1)c1ccc(NC(=O)COC(=O)CCN2C(=O)c3cccc([N+](=O)[O-])c3C2=O)cc1,48*[inhibitor],-2,90,40,94,-7,93
COc1ccc(C(CCN2CCCCC2)c2c(OC)cc(OC)c3c(-c4ccccc4)cc(=O)oc23)cc1 (stereo not given),106,26*,182*,1,153,22,106
O=C(NCCCN1CCc2ccccc2C1)C1CCN(c2nnc(-n3cccc3)s2)CC1,115,55*,219*,5,186,62,113
Cc1ccccc1-n1c(CSC(=N)N)nc2ccccc2c1=O,102,1,106,14,/,/,/
COc1ccc(/C=N/Nc2nc(=O)[nH]nc2C)cc1[N+](=O)[O-],124,0,105,6,/,/,/
O=C(Cn1cnc2ccccc2c1=O)N1CCN(c2ccccc2)CC1,122*,6,104,-3,102,1,103
Cc1oc(-c2cccc(Cl)c2)nc1CN1CCC(C(=O)NCCCN2CCCC2=O)CC1,102,3,103,19,/,/,/
CCN(Cc1ccccc1)c1ccc(/C=N/NC(=S)NC(C)C)cc1,59*[inhibitor],-1,82,-3,146,19,107
Cc1cc(C)nc(NNC(=O)c2ccccc2O)n1,129*,1,111,2,104,3,103
O=C(CN(Cc1ccco1)C(=O)c1ccc(Cl)cc1)Nc1c(Cl)cc(Cl)cc1Cl,98,0,99,16,/,/,/
CC(=O)c1ccc(N=Cc2c(O)n(-c3cc(Cl)ccc3N3CCOCC3)c(=O)c3ccccc23)cc1,103,-1,96,-3,/,/,/
N=c1n(Cc2ccccc2)c2ccccc2n1CC(O)COc1ccc(Cl)cc1Cl (stereo not given),111,63*,220*,-8,172,30,97
SMILES,MEKK3 PB1 HTS,MEKK2 mut-MEK5,MEKK2wt PB1 HTS,Arrestin-AP2 inh,MEKK2wt confirm,MEKK2mut-MEK5,MEKK3-MEK5 inh
CCOc1cc([N+](=O)[O-])c2nc(N)sc2c1,112,6,107,-8,/,/,/
COc1ccc2nc3cc(Cl)ccc3c(Nc3cc(C(C)C)c(O)cc3C)c2c1,87,44*,146*,3,189,75*,106
COCC(=O)O[C@]1(CCN(C)CCCc2nc3ccccc3[nH]2)CCc2cc(F)ccc2[C@@H]1C(C)C,118,19,172*,5,136,21,107
CCCc1cc(=O)[nH]c(SCC(=O)N2CCCCCC2)n1,/,/,/,-7,/,/,/
O=[N+]([O-])c1ccc(N2CCN(Cc3ccc([N+](=O)[O-])o3)CC2)cc1,101,6,109,-3,/,/,/
COC(=O)C1=C(C)NC(C)=C(C(=O)O[C@@H]2CCCN(Cc3ccccc3)C2)[C@@H]1c1cccc([N+](=O)[O-])c1,111,10,145*,-9,120,9,106
COCc1c(C(=O)OC)nnn1-c1ccc(C(F)(F)F)cc1[N+](=O)[O-],101,7,105,-6,/,/,/
CCS(=O)(=O)c1nc(S(=O)(=O)c2ccc(Cl)cc2)c(N2CCc3ccccc3C2)s1,135*,0,102,17,100,3,103
CC1CCN(c2ccc3c(c2)S(=O)(=O)c2cccc(C(=O)NC4CCCCC4)c2C3=O)CC1,/,/,/,6,/,/,/
N#Cc1ccccc1S(=O)(=O)N1CCN(C(=O)CN2C(=O)NC3(CCCC3)C2=O)CC1,/,/,/,-1,/,/,/
Cc1occc1-c1nnc(SCC(=O)c2ccc(Cl)cc2)n1CC1CCCO1 (stereo not given),2.0*[inhibitor],-26,3.0*[inhibitor],-5,105,4,104
COc1ccc(C(C(=O)NC2CCCCC2)N(CC2CCCO2)C(=O)C2COc3ccccc3O2)cc1OC (stereo not given),129*,7,104,22,100,8,102
O=[N+]([O-])c1ccc(CN2CCN(c3ccccc3)CC2)o1,122*,16,128,15,103,4,104
CCN(CC)C(=O)[C@H]1CC(CC(=O)NCC23CC4CC(CC(C4)C2)C3)C(=O)N2CCc3c([nH]c4ccc(OC)cc34)[C@]12C (stereo not given in full),/,/,/,1,/,/,/
Cc1ccc(Nc2nc(NCC3CCCO3)nc(N)c2[N+](=O)[O-])cc1C (stereo not given),74*[inhibitor],-1,95,-4,106,5,102
CC(=O)Nc1cccc(C(=O)Oc2cccc(C)c2)c1O,9.0*[inhibitor],-29,16*[inhibitor],17,110,1,105
NC(=S)NNC(=O)COc1ccccc1O,103,-2,105,-2,/,/,/
CC(CCc1ccccc1)NCc1cccc2ccccc12 (stereo not given),113,8,135*,46,119,12,104
COc1ccc(C=NNc2nc3ccccc3s2)cc1,/,/,/,-2,/,/,/
CCOc1ccccc1C(=O)Nc1cccc2ccccc12,109,12,108,-19,/,/,/
Cc1ccc(S(=O)(=O)Oc2cccc(/C=N/Nc3ccc(C(=O)O)cc3)c2)cc1,132*,28,128,5,105,7,104
